We go through nine compounds from ChEMBL document CHEMBL1275327, “Synthesis and biological activities of pyrazolo[3,4-g]quinoxaline derivatives” (Eur J Med Chem, 2010).

Series [1] has as its target Serine/threonine-protein kinase pim-1 (Homo sapiens) (UniProt P11309). Kind of series: Inhibition of Pim1 assessed as residual enzyme activity at 10 uM.
Series [2] shares this target. Kind of series: Inhibition of Pim1 assessed as residual enzyme activity at 1 uM.
The target in series [3] is Serine/threonine-protein kinase pim-2 (Homo sapiens) (UniProt Q9P1W9). The series can be described thus: Inhibition of Pim2 assessed as residual enzyme activity at 10 uM.
Serine/threonine-protein kinase pim-2 (Homo sapiens), sequence (Q9P1W9 whole entry, looked up): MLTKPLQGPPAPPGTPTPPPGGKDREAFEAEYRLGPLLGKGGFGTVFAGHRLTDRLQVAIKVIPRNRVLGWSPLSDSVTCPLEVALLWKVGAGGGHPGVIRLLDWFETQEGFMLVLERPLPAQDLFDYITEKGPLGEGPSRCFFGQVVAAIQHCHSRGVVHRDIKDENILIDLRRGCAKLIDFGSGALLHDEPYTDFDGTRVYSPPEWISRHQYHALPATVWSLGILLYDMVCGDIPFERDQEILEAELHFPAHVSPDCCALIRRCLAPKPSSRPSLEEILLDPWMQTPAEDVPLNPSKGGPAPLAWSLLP
Series [4] has the same target. The series can be described thus: Inhibition of Pim2 assessed as residual enzyme activity at 1 uM.
Series [5] concerns the target Serine/threonine-protein kinase pim-3 (Homo sapiens) (UniProt Q86V86). Kind of series: Inhibition of Pim3 assessed as residual enzyme activity at 10 uM.
Series [6] has the same target. Kind of series: Inhibition of Pim3 assessed as residual enzyme activity at 1 uM.
The nature of series [7]: Antiproliferative activity against human Fibroblast after 48 hrs by resazurin reduction test. Type of series: cell-based. The essentials:
(§1)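 Cells grown as monolayers in MEM with Earle's salts, 10% FCS, pyruvate, non-essential amino acids and gentamicin at 37 °C, 5% CO2. 5×10^3 cells/well adhered 16 h, then had 48 h continuous exposure to drug from a 20 mM DMSO stock. Resazurin (25 µg/mL, 1 h, 37 °C) was read by fluorescence (ex 530/em 590 nm). IC50 came from blank-corrected survival % vs control wells.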

Series [8] relates to PA-1. Kind of series: Antiproliferative activity against human PA1 cells after 48 hrs by resazurin reduction test. The format is functional, cell-based. The note with it: PA-1, 48 h. The essentials: as §1
For orientation: Resazurin is reduced to fluorescent resorufin, in cell work by metabolically active cells.

For series [9], the system named is PC-3. Kind of series: Antiproliferative activity against human PC3 cells after 48 hrs by resazurin reduction test. The format is functional, cell-based. The note with it: PC-3, 48 h. In short, it runs like this: as §1
The subject of series [10] is DU-145. Kind of series: Antiproliferative activity against human DU145 cells after 48 hrs by resazurin reduction test. Type of series: functional, cell-based. The note with it: DU-145, 48 h. The essentials:
as §1

A short description of series [11]: Antiproliferative activity against human Fibroblast assessed as inhibition of cell proliferation at 10 uM after 48 hrs by resazurin reduction test. The format is cell-based. The note with it: human fibroblasts.
For series [12], the system named is PA-1. Kind of series: Antiproliferative activity against human PA1 cells assessed as inhibition of cell proliferation at 10 uM after 48 hrs by resazurin reduction test. The note with it: PA-1, 48 h. The format is functional. The essentials:
(§2)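 PA1 and PC3 screen: cells at 5×10^3/well adhered 16 h, then were treated 48 h continuously at 1 and 10 µM from a 20 mM DMSO stock. Growth inhibition was scored by resazurin reduction (25 µg/mL, 1 h, 37 °C; fluorescence ex 530/em 590 nm) relative to control wells after blank subtraction.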

For series [13], the system named is PC-3. Kind of series: Antiproliferative activity against human PC3 cells assessed as inhibition of cell proliferation at 10 uM after 48 hrs by resazurin reduction test. Type of series: functional. The note with it: PC-3, 48 h. In short, it runs like this:
as §2

Series [14] deals with DU-145. Kind of series: Antiproliferative activity against human DU145 cells assessed as inhibition of cell proliferation at 10 uM after 48 hrs by resazurin reduction test. The format is functional. The note with it: DU-145, 48 h.

Calls of active or inactive are those of the source. The calls are words filed in the database; no cut-off is given here.

A word on the IC50: it is the concentration needed to halve the response being measured. Read a low IC50 as greater potency. By inhibition is commonly meant the percentage by which the read-out fell short of the control.

Serine/threonine-protein kinase pim-1 (Homo sapiens), sequence (P11309 whole entry, looked up): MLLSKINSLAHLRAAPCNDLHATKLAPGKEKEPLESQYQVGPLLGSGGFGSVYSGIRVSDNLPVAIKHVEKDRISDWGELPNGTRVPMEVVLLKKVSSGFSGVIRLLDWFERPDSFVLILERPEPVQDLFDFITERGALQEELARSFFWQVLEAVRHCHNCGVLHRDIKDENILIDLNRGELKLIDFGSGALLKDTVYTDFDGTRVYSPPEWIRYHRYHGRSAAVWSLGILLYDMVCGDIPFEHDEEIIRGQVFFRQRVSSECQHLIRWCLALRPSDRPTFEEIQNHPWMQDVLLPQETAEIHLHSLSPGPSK

Regarding `CC1Cc2nc3cc4[nH]ncc4cc3nc2C1C` (racemic), the Activity is 59% in series [1], 88.5% in series [2], 44% in series [5] and 72% in series [6]. Further, the result in series [3] and in series [4] was inactive. For the same compound, the IC50 in [7] is above 50 µM; in the series on PA-1 [8], 6.1 µM; in the series with PC-3 [9], above 50 µM; in the series on DU-145 [10] it was above 50 µM.

For the compound `CCc1nc2cc3cn[nH]c3cc2nc1CC`, the Activity in [1] was 49%; in series [2] it was 89%; in series [5], 31%; in [6] it was 84%. The result in series [3] and in series [4] was inactive. Also, the half-maximal inhibitory concentration (IC50) in series [7] was above 50 µM; in the series on PA-1 [8], 6.5 µM; in the series on PC-3 [9], above 50 µM; in the series on DU-145 [10], above 50 µM.

`c1n[nH]c2cc3nc4c(nc3cc12)CCCC4`: the Activity in series [1] stood at 55.1%; in series [2], 90%; in series [5], 19.7%; in [6], 58%. Moreover, the result in [3] and in series [4] was inactive. In addition, the IC50 is above 50 µM in series [7], 16 µM with PA-1 [8], above 50 µM with PC-3 [9] and above 50 µM in the series on DU-145 [10].

With `CC1Cc2nc3cc4cn[nH]c4cc3nc2C1C` (racemic), the Activity in series [1] is 69%; in series [5], 33%; in [6], 73%. For the same compound, the outcome in series [2], in [3] and in [4] was inactive. The half-inhibitory concentration (IC50) is above 50 µM in series [7], 4.7 µM with PA-1 [8], above 50 µM in the series on PC-3 [9] and above 50 µM in the series with DU-145 [10].

With `c1n[nH]c2cc3nc4c(nc3cc12)CCC4`, the Activity in series [1] is 66.6%; in [2], 95%; in series [5], 46.4%; in [6] it was 81%. The result in [3] and in [4] was inactive. For the same compound, the inhibition at 48 h, 10 µM in series [11] is below 50%. The inhibition at 10 µM in the series on PA-1 [12], in the series with PC-3 [13] and in the series on DU-145 [14] was below 50% each time.

For the compound `CC1(C)[C@@H]2CC[C@@]1(C)c1nc3cc4cn[nH]c4cc3nc12`, the Activity in series [1] was found to be 45%; in series [2], 88%; in series [3] it was 76%; in series [4], 82%; in series [5] it was 37%; in series [6] it was 95%. The inhibition at 48 h, 10 µM in series [11] was below 50%. The inhibition at 10 µM in the series with PA-1 [12], with PC-3 [13] and in the series on DU-145 [14] was below 50% in each case.

On to `c1ccc(C2Cc3nc4cc5cn[nH]c5cc4nc3C2)cc1` (racemic), for which the Activity in [1] turned out to be 83%; in series [5], 79%; in series [6], 95%. Also, the result in series [2], in series [3] and in series [4] was inactive. For the same compound, the IC50 in series [7] was above 50 µM; in the series with PA-1 [8] it was 4.1 µM; in the series with PC-3 [9] it was above 50 µM; in the series on DU-145 [10], 35 µM.

Consider `CC1(C)[C@H]2CC[C@]1(C)c1nc3cc4[nH]ncc4cc3nc12`, for which the Activity in series [1] came out at 71%; in series [2] it was 96%; in series [3], 78%; in series [5] it was 43%; in series [6], 83%. In series [4], the outcome was inactive. For the same compound, the inhibition at 48 h, 10 µM in [11] was below 50%. In addition, the inhibition at 10 µM in the series with PA-1 [12], with PC-3 [13] and in the series with DU-145 [14] was below 50% in each case.

Consider `Nc1cc2cn[nH]c2cc1N`, for which the Activity in series [1] was determined as 59%; in series [2] it was 95%; in [5], 32%; in [6] it was 69%. The outcome in series [3] and in series [4] was inactive. The inhibition at 48 h, 10 µM in series [11] is below 50%. The inhibition at 10 µM in the series with PA-1 [12], in the series with PC-3 [13] and in the series with DU-145 [14] was below 50% each time.
